# Kir21 block: inhibitors of mouse Kir2.1 inward-rectifier potassium channel. P35561. HEK293-Kir2.1, FluxOR thallium flux fluorescence; stronger effect = lower value. B-score at 10 µM. 310,000 compounds, 0.85% hits. AID 1672;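 active = fluorescence ratio B-score at or below minus 3 SD of library scores, with starting-brightness B-score within 2 SD, cut at about -4.2 in these data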;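 also: channel flux triggered by added potassium and thallium sulfate stimulus; B-score of peak minus minimum fluorescence over baseline after thallium stimulus; more negative B-score means stronger Kir2.1 block with less thallium influx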
# Target sequence (P35561 whole entry, looked up): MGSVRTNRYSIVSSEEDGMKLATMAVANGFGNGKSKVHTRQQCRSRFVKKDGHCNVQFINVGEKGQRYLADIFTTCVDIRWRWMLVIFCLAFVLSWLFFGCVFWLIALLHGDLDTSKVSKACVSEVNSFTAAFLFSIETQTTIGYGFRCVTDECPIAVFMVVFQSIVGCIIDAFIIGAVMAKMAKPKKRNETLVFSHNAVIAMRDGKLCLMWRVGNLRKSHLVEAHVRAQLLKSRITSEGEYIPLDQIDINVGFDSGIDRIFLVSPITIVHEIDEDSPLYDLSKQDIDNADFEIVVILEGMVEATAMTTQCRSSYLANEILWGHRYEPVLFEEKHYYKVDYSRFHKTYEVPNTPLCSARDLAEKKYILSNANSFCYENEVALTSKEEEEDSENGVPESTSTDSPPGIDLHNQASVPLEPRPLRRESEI
# KCNQ1 inh: inhibitors of human KCNQ1 potassium channel; B-score at 10 µM; 310,000 compounds, 1.3% hits; CHO-K1 KCNQ1, FluxOR thallium flux fluorescence; stronger effect = higher value;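 active = compounds whose thallium flux B-score, printed positive for inhibition, exceeds three library SD while starting fluorescence stays within three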;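 also: channel opened by potassium depolarization with thallium stimulus after 20 min compound exposure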
# KCNK3 block: human KCNK3 channel inhibition, primary screen | O14649 | CHO-KCNK3 thallium flux, FluxOR fluorescence; stronger effect = lower value | 340,000 compounds, 0.84% hits | B-score at 10 µM;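 active = B-score under library mean minus 4 SD, starting fluorescence ratio at most library mean plus 5 SD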;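 also: more negative B-score means stronger inhibition of thallium flux through KCNK3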
# KCNK9 block: inhibitors of human KCNK9 two-pore domain potassium channel; Q9NPC2; 310,000 compounds, 1.2% hits; HEK293 KCNK9, FluxOR thallium flux fluorescence; stronger effect = lower value; B-score at 10 µM;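 active = ratio B-score over 3 SD below the library mean, with starting fluorescence within 5 SD of its mean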;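 also: negative B-score means less thallium flux so channel inhibition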
# KCNQ1 act: human KCNQ1 channel potentiation or activation. P51787. CHO-K1 KCNQ1, thallium flux FluxOR fluorescence; stronger effect = higher value. B-score at 10 µM. 310,000 compounds, 0.35% hits. AID 2648;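 active = fluorescence ratio B-score, a plate-corrected score, at least three library SD, with initial intensity B-score within 5 SD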
#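 Assay system: CHO-K1 cells stably expressing KCNQ1; Medium: assay buffer with matched DMSO; Also added: K+/Tl+ depolarizing stimulus; Dosing: single dose; Timing: dye 90 min, compound 20 min, room temperature; Measured by: kinetic FluxOR thallium fluorescence, 10-s 1-Hz baseline, 110-s post-stimulus read; Read-out: peak-minus-minimum fluorescence over initial fluorescence, negative-control normalized, B-scored.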
# hERG rescue: shields human hERG channel from block by proarrhythmic agents; Q12809; CHO-hERG, FluxOR thallium flux, dofetilide IC70 present; activation (rescue from dofetilide block), less the hit threshold, % at 10 µM; 310,000 compounds, 0.51% hits; AID 1511;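 active = activation above the mean of controls blocked by dofetilide plus 5 SD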;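 also: thallium influx through hERG after potassium depolarization seen as dye fluorescence rise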
# KCNK9 inh conf: human KCNK9 inhibitor confirmation; shares compounds with KCNK9 block; HEK293 KCNK9 cells, FluxOR thallium flux fluorescence; inhibition, % at 10 µM; 4,900 compounds, 43% hits; AID 492992;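 active = thallium signal inhibited by more than 5 SD of the compound-free buffer control wells, on both duplicate plates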
# Kir2-1 spec: mouse Kir2.1 off-target activity of KCNK9 modulators; inhibition, % at 10 µM; shares compounds with KCNK9 block; 4,900 compounds, 4% hits; AID 492993; Kir2.1 cells, FluxOR thallium flux fluorescence;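 active = thallium signal drop more than 5 SD beyond the mean of the no-compound control wells, seen in both duplicate plates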;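 also: signal is fluorescence rise after thallium addition divided by baseline fluorescence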
# KCNK9 uninduced: non-induced cell nonspecific activity of KCNK9 modulators; shares compounds with KCNK9 block; non-induced KCNK9-HEK293, FluxOR thallium flux; 4,900 compounds, 40% hits; inhibition, % at 10 µM;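 active = thallium signal drop beyond 5 SD of the untreated control mean, on both duplicate plates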
# Hits are given with their value; n = inactive; x = no result shown. Rows were chosen to be rich in hits. Some 3.7% of all compounds tested hit in one or more screens of this group.
SMILES,Kir21 block,KCNQ1 inh,KCNK3 block,KCNK9 block,KCNQ1 act,hERG rescue,KCNK9 inh conf,Kir2-1 spec,KCNK9 uninduced
CCCCCCCCCCCCN1[C@@H](CC(=O)O)c2cc(C(F)(F)F)ccc2S1(=O)=O,n,n,n,n,n,n,n,n,n
CCOc1ccc(-c2nnc3ccc(SCC(=O)Nc4nc5ccc(C)cc5s4)nn23)cc1,n,n,n,-11,n,n,70%,n,n
CC1CCCCN1C(=O)CSc1nc(C2CC2)nc2c1cnn2-c1ccccc1 (centres undefined),n,n,n,-11,n,n,56%,n,n
CCOC(=O)C1CCCN(C(=O)c2ccc(Cl)c(S(=O)(=O)N3CCCCCC3)c2)C1 (centres undefined),n,n,n,n,n,n,n,n,n
O=C(Nc1c(Cl)cccc1Cl)c1ccc(-c2ccccc2)cc1,n,n,n,-8.46,n,n,33.5%,n,n
Cc1ccc(Sc2nnc(Cc3ccccc3)c3ccccc23)cc1,n,n,n,-12.9,n,n,70.0%,n,41.5%
Cc1cc(N/N=C/c2ccc(F)cc2)nc(NCc2ccccc2)n1,n,n,n,n,n,n,x,x,x
O=C(NC1CCCCCC1)c1cc(S(=O)(=O)N2CCC3(CC2)OCCO3)ccc1F,n,n,n,n,n,n,n,n,n
Cc1ccc(C)n1-n1c(C)nc2scc(-c3ccccc3)c2c1=O,n,n,n,n,n,n,x,x,x
O=C(C1=C[C@H](c2ccc(Br)cc2)C[C@H](OCCCCO)O1)N1CCN(Cc2ccccc2)CC1,n,n,n,n,n,n,n,n,n
O=C(CSCc1ccc(Cl)cc1)NCCSCc1ccco1,n,n,n,n,n,n,n,n,n
COc1ccc(Br)cc1CNC(=O)C1CCCN(S(=O)(=O)N2CC(C)CC(C)C2)C1 (centres undefined),n,n,n,-8.5,n,n,n,n,n
NC(=O)c1ccc(Oc2ccc3c(c2)CCC3)c([N+](=O)[O-])c1,n,n,n,n,n,n,n,n,n
Cc1ccc(CN2CCCN(Cc3c(C)cc(C)cc3C)S2(=O)=O)cc1,n,n,n,n,n,n,n,n,n
COc1cccc(C2c3cc4c(cc3OC(NNC(N)=O)C2C)OCO4)c1O (centres undefined),x,x,n,x,x,x,x,x,x
O=C(Nc1ccc(NC(=O)c2cccc([N+](=O)[O-])c2)cc1)c1cccc([N+](=O)[O-])c1,n,n,n,n,n,n,x,x,x
COc1ccc(CCNC(=O)C(C)Sc2ccc(C)cc2)cc1OC (centres undefined),n,n,n,n,n,n,x,x,x
O=C(Nc1nc(-c2cc(Cl)sc2Cl)cs1)c1cccs1,n,n,-12,-8.9,n,n,50%,n,n
CCOc1ccc(S(=O)(=O)Nc2cc(C)ccn2)c2ccccc12,n,n,n,n,n,n,n,n,n
CCOC(=O)c1cnc2ccc(OC)cc2c1NCc1ccccc1,n,n,n,n,n,n,n,n,n
O=C(Nc1ccc2oc(-c3cccnc3)nc2c1)c1ccc(Br)o1,n,n,n,n,n,n,x,x,x
Cc1ccc(C2=C(c3ccc([N+](=O)[O-])cc3)C(=O)OC2)cc1C,n,n,n,n,n,n,x,x,x
Cc1ccc(C(=O)O/N=C/c2c(Cl)n(C)c3ccccc23)cc1,n,n,n,n,n,n,x,x,x
Cc1ccccc1CN1CCN(S(=O)(=O)c2cccc3nsnc23)CC1,n,n,n,n,n,n,n,n,n
Cc1ccccc1-n1ncc2c(SCC(=O)NC3CCCC3)ncnc21,n,n,n,n,n,n,x,x,x
SMILES,Kir21 block,KCNQ1 inh,KCNK3 block,KCNK9 block,KCNQ1 act,hERG rescue,KCNK9 inh conf,Kir2-1 spec,KCNK9 uninduced
CC1(C)C(=O)N(CCN2CCC(C(=O)c3ccc(F)cc3)CC2)c2ccccc21,x,x,n,x,x,x,x,x,x
COc1ccc(OC)c(NC(=S)N(CCc2c(C)[nH]c3ccccc23)Cc2cccs2)c1,n,n,n,-9.1,n,n,32%,n,31%
CCn1c(SCC(=O)N/N=C/C(C)=C\c2ccco2)nnc1-c1ccccc1,n,n,n,n,n,n,n,n,n
NC(=O)CC(NC(=O)c1ccc(Br)cc1)c1ccc(N2CCCCCCC2)c([N+](=O)[O-])c1 (centres undefined),n,n,n,-10,n,n,30%,n,42%
COc1ccc(OC)c(CN2CCN(Cc3cccc4ccccc34)CC2)c1,n,n,n,n,n,n,n,n,n
Cc1cc(C)c(NC(=O)CN(C)C(=O)C2CC(=O)N(c3cccc4ccccc34)C2)c(C)c1 (centres undefined),x,x,n,x,x,x,x,x,x
O=C(NCCNc1ccc([N+](=O)[O-])cc1C(F)(F)F)c1ccccc1,n,n,n,n,n,n,n,n,n
Fc1ccccc1N1CCN(Cc2nc(-c3ccccc3)no2)CC1,n,n,n,n,n,n,n,n,n
CC(NC(=O)c1ccc(F)cc1)C(=O)NC1=NCCS1 (centres undefined),n,n,n,n,n,n,x,x,x
CN(Cc1ccccc1)C(NC(=O)c1ccccc1)C(Cl)(Cl)Cl (centres undefined),n,n,n,n,n,n,n,n,41%
Clc1ccc(SCCOCCN2CCc3ccccc3C2)cc1,-8.5,n,n,n,n,n,n,n,n
COCCNC(=O)C(c1cccc(OC)c1)N(Cc1cccs1)C(=O)Cn1nnc2ccccc21 (centres undefined),n,n,n,n,n,n,x,x,x
Cc1c(C(=O)c2ccccc2)oc2ccc3ccccc3c12,n,n,n,-11,n,n,56%,n,40%
CC1CCc2c(sc(NC(=O)c3ccc(Cn4cc([N+](=O)[O-])cn4)o3)c2C#N)C1 (centres undefined),n,n,n,-16,n,n,46%,n,30%
O=C(NC1CCc2ccccc21)c1cc(COc2cncc(Cl)c2)on1 (centres undefined),n,n,n,n,n,n,x,x,x
Cc1ccc(CNc2nc(-c3cccs3)nc3ccccc23)cc1,n,n,n,-8.8,n,n,36%,n,30%
Cc1ccc(-n2c(=O)c3c4c(sc3n3c(=S)[nH]nc23)CCC4)cc1,n,n,n,n,n,n,x,x,x
N#CCC(=O)Nc1ccc(C(=O)NCCc2c[nH]c3ccccc23)cc1,n,n,n,n,n,n,x,x,x
